Data on 12 molecules can be found in ChEMBL document CHEMBL1152661, “Synthesis of tetraglucosyl- and tetrapolyamine-tetrabenzoporphyrin conjugates for an application in PDT” (Bioorg Med Chem, 2009).

The nature of data set [1]: Induction of singlet oxygen production assessed as appearance of ergosterol acetate epidioxide at 10 uM after 10 mW/cm'2 irradiation for 30 mins by TLC. The format is physicochemical. Particulars: 0.5 h; call rule not given here.
Data set [2] in a line: Photostability assessed as residual absorbance at 2.5 mW/cm'2 irradiation for 45 mins by photobleaching test. The format is physicochemical. Particulars: read-out: Stability. The procedure, abridged: (§1)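 Solutions were irradiated with white light at fluence 2.5 mW/cm2. Absorbance was measured at the Soret band maximum and reported as % residual absorbance versus irradiation time.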

Data set [3] in a line: Photostability assessed as residual absorbance at 2.5 mW/cm'2 irradiation for 30 mins by photobleaching test. The conditions noted are these: read-out: Stability. Type of data set: physicochemical. The method in brief: as §1
Data set [4] in a line: Octanol-water partition coefficient, log P at 300 uM by absorption spectroscopy. The format is physicochemical. The procedure, abridged: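 1-Octanol/water partitioning at 25 °C using equal volumes of water and 1-octanol. Dye solution at 300 µM was vortexed and centrifuged. Aliquots of each phase were diluted separately into MeOH, and dye concentration was read by absorption spectroscopy. log P = log([dye]octanol/[dye]water).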

A short description of data set [5]: Photostability assessed as residual absorbance at 2.5 mW/cm'2 irradiation for 15 mins by photobleaching test. Type of data set: physicochemical. The conditions noted are these: read-out: Stability. The method in brief:
as §1

The subject of data set [6] is HaCaT. The experiment in a line: Photocytotoxicity against human HaCaT cells preincubated for 24 hrs in dark followed by illumination at 5.5 x 10^-2 mW/cm'2 light measured after 24 hrs post illumination by MTT assay. The format is functional, cell-based. Background: Tetrazolium dyes change colour on reduction, which living cells bring about.
The test system of data set [7] is MCF7. The experiment in a line: Photocytotoxicity against human MCF7 cells preincubated for 24 hrs in dark followed by illumination at 5.5 x 10^-2 mW/cm'2 light measured after 24 hrs post illumination by MTT assay. Type of data set: functional, cell-based.
The nature of data set [8]: Photostability assessed as residual absorbance at 2.5 mW/cm'2 irradiation for 60 mins by photobleaching test. The format is physicochemical. Particulars: read-out: Stability. The procedure, abridged:
as §1

[9] abbreviates: Homo sapiens, HaCaT, read-out: IC50.
Where [10] appears, read: Homo sapiens, MCF7, read-out: IC50.

Converted amounts (≈) assume the structure as drawn.

As for `O=C([O-])c1c(Cl)c(Cl)c(Cl)c(Cl)c1-c1c2cc(I)c(=O)c(I)c-2oc2c(I)c([O-])c(I)cc12.[K+].[K+]`, the result in data set [1] was Active.

As for `NCCOCCOCCNC(=O)c1ccc(-c2c3nc(c(-c4ccc(C(=O)NCCOCCOCCN)cc4)c4[nH]c(c(-c5ccc(C(=O)NCCOCCOCCN)cc5)c5nc(c(-c6ccc(C(=O)NCCOCCOCCN)cc6)c6[nH]c2c2ccccc62)-c2ccccc2-5)c2ccccc42)-c2ccccc2-3)cc1`, in data set [1], the result was Active.

Turning to `NCCCCN(CCCN)CCCCNC(=O)c1ccc(-c2c3nc(c(-c4ccc(C(=O)NCCCCN(CCCN)CCCCN)cc4)c4[nH]c(c(-c5ccc(C(=O)NCCCCN(CCCN)CCCCN)cc5)c5nc(c(-c6ccc(C(=O)NCCCCN(CCCN)CCCCN)cc6)c6[nH]c2c2ccccc62)-c2ccccc2-5)c2ccccc42)-c2ccccc2-3)cc1`, the result in data set [1] was Active. For the same molecule, the remaining at 0.75 h in data set [2] is 97%. Moreover, the remaining at 0.5 h in data set [3] stood at 99%. Moreover, the logP at 300 µM in data set [4] was -0.21. Also, the remaining at 0.25 h in data set [5] turned out to be 100%. The IC50 in data set [6] (setting [9]) was 3.42 µg/mL (≈ 1.92 µM); in data set [7] (setting [10]) it was 7.28 µg/mL (≈ 4.08 µM). Also, the remaining at 1 h in data set [8] was determined as 96%.

For `NCCCNCCCCN(CCCN)CCCCNC(=O)c1ccc(-c2c3nc(c(-c4ccc(C(=O)NCCCCN(CCCN)CCCCNCCCN)cc4)c4[nH]c(c(-c5ccc(C(=O)NCCCCN(CCCN)CCCCNCCCN)cc5)c5nc(c(-c6ccc(C(=O)NCCCCN(CCCN)CCCCNCCCN)cc6)c6[nH]c2c2ccccc62)-c2ccccc2-5)c2ccccc42)-c2ccccc2-3)cc1`, in data set [1], the outcome was Active. Moreover, the remaining at 0.75 h in data set [2] was found to be 99%. In data set [3], the remaining at 0.5 h came out at 100%. Besides, in data set [4], the logP at 300 µM was -0.47. In addition, the remaining at 0.25 h in data set [5] came out at 100%. For the same molecule, the IC50 entry in data set [6] (hacat) and in data set [7] (mcf7) was “Not Active” throughout. Moreover, in data set [8], the remaining at 1 h worked out at 97%.

As to `CC(C)(C)OC(=O)NCCOCCOCCNC(=O)c1ccc(-c2c3nc(c(-c4ccc(C(=O)NCCOCCOCCNC(=O)OC(C)(C)C)cc4)c4[nH]c(c(-c5ccc(C(=O)NCCOCCOCCNC(=O)OC(C)(C)C)cc5)c5nc(c(-c6ccc(C(=O)NCCOCCOCCNC(=O)OC(C)(C)C)cc6)c6[nH]c2c2ccccc62)-c2ccccc2-5)c2ccccc42)-c2ccccc2-3)cc1`, the outcome in data set [1] was Active.

For `CC(C)(C)OC(=O)NCCCN(CCCCNC(=O)c1ccc(-c2c3nc(c(-c4ccc(C(=O)NCCCCN(CCCCN(CCCNC(=O)OC(C)(C)C)C(=O)OC(C)(C)C)CCCNC(=O)OC(C)(C)C)cc4)c4[nH]c(c(-c5ccc(C(=O)NCCCCN(CCCCN(CCCNC(=O)OC(C)(C)C)C(=O)OC(C)(C)C)CCCNC(=O)OC(C)(C)C)cc5)c5nc(c(-c6ccc(C(=O)NCCCCN(CCCCN(CCCNC(=O)OC(C)(C)C)C(=O)OC(C)(C)C)CCCNC(=O)OC(C)(C)C)cc6)c6[nH]c2c2ccccc62)-c2ccccc2-5)c2ccccc42)-c2ccccc2-3)cc1)CCCCN(CCCNC(=O)OC(C)(C)C)C(=O)OC(C)(C)C`, the outcome in data set [1] was Active.

For `CC(C)(C)OC(=O)NCCCCN(CCCCNC(=O)c1ccc(-c2c3nc(c(-c4ccc(C(=O)NCCCCN(CCCCNC(=O)OC(C)(C)C)CCCNC(=O)OC(C)(C)C)cc4)c4[nH]c(c(-c5ccc(C(=O)NCCCCN(CCCCNC(=O)OC(C)(C)C)CCCNC(=O)OC(C)(C)C)cc5)c5nc(c(-c6ccc(C(=O)NCCCCN(CCCCNC(=O)OC(C)(C)C)CCCNC(=O)OC(C)(C)C)cc6)c6[nH]c2c2ccccc62)-c2ccccc2-5)c2ccccc42)-c2ccccc2-3)cc1)CCCNC(=O)OC(C)(C)C`, the outcome in data set [1] was Active.

Turning to `CC(=O)OC[C@H]1O[C@H](OCC(=O)NCOCCOCCNC(=O)c2ccc(-c3c4nc(c(-c5ccc(C(=O)NCCOCCOCNC(=O)CO[C@H]6O[C@H](COC(C)=O)[C@@H](OC(C)=O)[C@H](OC(C)=O)[C@H]6O)cc5)c5[nH]c(c(-c6ccc(C(=O)NCCOCCOCNC(=O)CO[C@H]7O[C@H](COC(C)=O)[C@@H](OC(C)=O)[C@H](OC(C)=O)[C@H]7O)cc6)c6nc(c(-c7ccc(C(=O)NCCOCCOCNC(=O)CO[C@H]8O[C@H](COC(C)=O)[C@@H](OC(C)=O)[C@H](OC(C)=O)[C@H]8O)cc7)c7[nH]c3c3ccccc73)-c3ccccc3-6)c3ccccc53)-c3ccccc3-4)cc2)[C@H](O)[C@@H](OC(C)=O)[C@@H]1OC(C)=O`, the outcome in data set [1] was Active.

For the molecule `OC[C@H]1O[C@@H](Oc2ccc(-c3c4nc(c(-c5ccc(O[C@@H]6O[C@H](CO)[C@@H](O)[C@H](O)[C@H]6O)cc5)c5[nH]c(c(-c6ccc(O[C@@H]7O[C@H](CO)[C@@H](O)[C@H](O)[C@H]7O)cc6)c6nc(c(-c7ccc(O[C@@H]8O[C@H](CO)[C@@H](O)[C@H](O)[C@H]8O)cc7)c7[nH]c3c3ccccc73)-c3ccccc3-6)c3ccccc53)-c3ccccc3-4)cc2)[C@H](O)[C@@H](O)[C@@H]1O`, in data set [1], the outcome was Active. Besides, in data set [2], the remaining at 0.75 h was found to be 98%. Also, the remaining at 0.5 h in data set [3] was determined as 99%. This molecule had a lipophilicity (logP) at 300 µM in data set [4] of 0.18. Further, the remaining at 0.25 h in data set [5] amounted to 100%. The IC50 in data set [6] (setting [9]) came to 0.971 µg/mL (≈ 0.636 µM); in data set [7] (setting [10]), 8.41 µg/mL (≈ 5.51 µM). Also, the remaining at 1 h in data set [8] was 95%.

With `c1ccc(-c2c3nc(c(-c4ccccc4)c4[nH]c(c(-c5ccccc5)c5nc(c(-c6ccccc6)c6[nH]c2c2ccccc62)-c2ccccc2-5)c2ccccc42)-c2ccccc2-3)cc1` [Ar4TBP], the IC50 result in data set [6] (hacat) and in data set [7] (mcf7) was “Not Active” throughout.

`O=C1OC2(c3ccccc31)c1cc(Br)c(O)c(Br)c1Oc1c2cc(Br)c(O)c1Br` [EOSIN]: in data set [1], the outcome was Active.

As to PORFIMER SODIUM, in data set [1], the result was Active. The IC50 stood at 0.0787 µg/mL in data set [6] (hacat) and 1.224 µg/mL in data set [7] (mcf7).

As usually defined, the logP is a log measure of how a compound divides between an organic and an aqueous phase. The low end stands for lower lipophilicity, the high end for higher lipophilicity. One may read the IC50 as the concentration at which inhibition is half-maximal.
